We go through three compounds from ChEMBL document CHEMBL1127367, “Antiproliferative properties of polyamine analogues: a structure-activity study” (J Med Chem, 1994).

Assay [1] concerns the target Spermidine/spermine N(1)-acetyltransferase (SAT) (Mus musculus) (UniProt Q6P8J2+P48026). Kind of assay: […] spermidine/spermine N1-Acetyltransferase (SSAT) activity. It counts as functional. Set-up: concentration or dose not given beside the values.
Assay [2] relates to L1210. Briefly: Compound was evaluated for its impact on spermidine levels after 48 hr at concentration 100 uM. The assay is classed as functional, Mus musculus.
Assay [3] relates to L1210. Briefly: Compound was evaluated for its impact on spermine […] levels after 48 hr at concentration 100 uM. It counts as functional, Mus musculus. Put shortly: (§1)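 L1210 suspension cultures were grown in RPMI-1640 with 10% NuSerum, 2% HEPES-MOPS and 1 mM aminoguanidine (37 °C, 5% CO2). Log-phase cells were treated for 48 h, then washed twice in cold RPMI-1640 and pelleted. Pellets were extracted with 0.6 N perchloric acid, and supernatants were held at −20 °C until HPLC. Polyamine levels are given as % of untreated controls.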

Assay [4] relates to L1210. Briefly: Compound was evaluated for its impact on spermidine levels after 48 hr at concentration 20 uM. The assay is classed as functional, Mus musculus. The method, boiled down:
as §1

Assay [5] concerns L1210. Briefly: In vitro inhibition of L1210 growth after 96 hours. The assay is classed as functional, cell-based. Particulars: Mus musculus, L1210, 96 h. The method, boiled down:
(§2)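 Log-phase L1210 cultures (0.5–1.0 × 10^5 cells/mL) treated with analogue diluted in sterile water and filter-sterilized. After 48 h, cells were reseeded and grown a further 48 h for the 96 h point. Cells counted by Coulter counter. % growth = (treated − inoculum)/(untreated − inoculum) × 100.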

The test system of assay [6] is L1210. Kind of assay: In vitro inhibition of L1210 growth after 48 hours. Particulars: Mus musculus, L1210, 48 h. The assay is classed as functional, cell-based. Put shortly:
as §2

The test system of assay [7] is L1210. Kind of assay: Compound was evaluated for its impact on putrescine (Put) levels after 48 hr at concentration 100 uM. It counts as functional, Mus musculus.
Assay [8] has as its system L1210. Kind of assay: Compound was evaluated for its impact on spermine […] levels after 48 hr at concentration 20 uM. It counts as functional, Mus musculus. Put shortly:
as §1

The target in assay [9] is T1, Ornithine decarboxylase (Mus musculus) (UniProt P00860).
T1 sequence (whole entry): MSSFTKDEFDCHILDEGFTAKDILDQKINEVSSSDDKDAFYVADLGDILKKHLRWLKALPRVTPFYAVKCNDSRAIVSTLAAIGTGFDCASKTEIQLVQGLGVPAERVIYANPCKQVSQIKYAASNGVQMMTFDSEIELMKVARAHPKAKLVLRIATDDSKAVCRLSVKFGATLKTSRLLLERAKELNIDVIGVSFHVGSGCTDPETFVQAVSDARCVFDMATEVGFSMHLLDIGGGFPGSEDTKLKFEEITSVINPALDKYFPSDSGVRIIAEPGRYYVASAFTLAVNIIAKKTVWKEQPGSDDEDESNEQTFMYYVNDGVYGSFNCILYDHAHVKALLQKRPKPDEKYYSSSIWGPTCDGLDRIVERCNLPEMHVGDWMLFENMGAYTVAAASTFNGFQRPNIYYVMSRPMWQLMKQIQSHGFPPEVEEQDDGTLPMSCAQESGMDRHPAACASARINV
Kind of assay: Inhibition of ornithine decarboxylase (ODC) activity. The assay is classed as functional. Set-up: concentration or dose not given beside the values.

The test system of assay [10] is L1210. Kind of assay: Compound was evaluated for its impact on putrescine (Put) levels after 48 hr at concentration 20 uM. The assay is classed as functional, Mus musculus. Put shortly: as §1
The subject of assay [11] is L1210. Briefly: Inhibition of radiolabeled spermidine uptake into L1210 cells in vitro. The assay is classed as functional, cell-based, Mus musculus.
The target in assay [12] is T2, S-adenosylmethionine decarboxylase proenzyme 1 (Mus musculus) (UniProt P0DMN7).
T2 sequence (whole entry): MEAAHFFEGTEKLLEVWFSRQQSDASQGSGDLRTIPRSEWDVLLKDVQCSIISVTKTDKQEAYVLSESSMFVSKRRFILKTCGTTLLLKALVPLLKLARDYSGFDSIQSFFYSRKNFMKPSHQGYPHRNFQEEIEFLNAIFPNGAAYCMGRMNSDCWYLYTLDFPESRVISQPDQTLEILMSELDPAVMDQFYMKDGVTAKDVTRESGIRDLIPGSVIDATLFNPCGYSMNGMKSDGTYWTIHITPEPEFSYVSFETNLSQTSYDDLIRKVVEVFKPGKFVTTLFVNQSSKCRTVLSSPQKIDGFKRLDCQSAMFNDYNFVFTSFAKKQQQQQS
Briefly: Inhibition of S-Adenosyl-methionine decarboxylase (AdoMetDC) activity. The arrangement: concentration or dose not given beside the values. The assay is classed as functional.

The subject of assay [13] is L1210. Kind of assay: Compound was evaluated for its impact on spermine levels after 48 hr at concentration 10 uM. The assay is classed as functional, Mus musculus. Put shortly:
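Murine L1210 leukemia cells in log-phase suspension (RPMI-1640, 10% NuSerum, 2% HEPES-MOPS, 1 mM aminoguanidine, 37 °C, 5% CO2) exposed to analogue for 48 h. Cells washed twice in cold RPMI-1640, extracted with 0.6 N perchloric acid, and polyamines quantified by HPLC. Spermine is reported as % of untreated control.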

Assay [14] deals with L1210. Kind of assay: Compound level in L1210 cells after 48 hours of incubation at initial concentration of 10 uM is expressed as nmol/10e6 cells. The assay is classed as functional, Mus musculus. Put shortly: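 Murine L1210 leukemia cells were kept in logarithmic growth as a suspension in RPMI-1640 with 10% NuSerum, 2% HEPES-MOPS buffer and 1 mM aminoguanidine, at 37 °C under 5% CO2. Log-phase cells were exposed to the analogue for 48 h. Intracellular analogue content is reported per 10^6 cells.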

For assay [15], the system named is L1210. Briefly: Compound was evaluated for its impact on putrescine (Put) levels after 48 hr at concentration 10 uM. It counts as functional, Mus musculus. Put shortly: as §1
Assay [16] relates to L1210. Briefly: Compound was evaluated for its impact on spermidine levels after 48 hr at concentration 10 uM. It counts as functional, Mus musculus. The method, boiled down:
as §1

Assay [17] deals with L1210. Briefly: Compound level in L1210 cells after 48 hours of incubation at initial concentration of 100 uM is expressed as nmol/10e6 cells. The assay is classed as functional, Mus musculus. The arrangement: unit: nmol/10^6 cells.
The test system of assay [18] is L1210. Briefly: Compound level in L1210 cells after 48 hours of incubation at initial concentration of 500 uM is expressed as nmol/10e6 cells. The arrangement: unit: nmol/10^6 cells. The assay is classed as functional, Mus musculus.
The subject of assay [19] is L1210. Briefly: Compound was evaluated for its impact on spermine levels after 48 hr at concentration 100 uM. It counts as functional, Mus musculus.
Assay [20] has as its target T1, Ornithine decarboxylase (Mus musculus). Kind of assay: Effect of compound on ornithine decarboxylase (ODC) activity expressed as percent of untreated control for ODC (1 uM at 4 h(or 48h)). Put shortly:
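L1210 cells exposed to 1 μM analogue for 4 h, or for 48 h in some cases. ODC activity measured as 14CO2 released from [14C]carboxyl-labeled L-ornithine and expressed as % of untreated control.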

Assay [21] concerns L1210. Kind of assay: Compound was evaluated for its impact on spermine […] levels after 48 hr at concentration 10 uM. It counts as functional, Mus musculus. The method, boiled down:
as §1

Where only a bound is given, the exact number is not on record here.

Chain of Spermidine/spermine N(1)-acetyltransferase (SAT) (Mus musculus) (P48026 whole entry, looked up): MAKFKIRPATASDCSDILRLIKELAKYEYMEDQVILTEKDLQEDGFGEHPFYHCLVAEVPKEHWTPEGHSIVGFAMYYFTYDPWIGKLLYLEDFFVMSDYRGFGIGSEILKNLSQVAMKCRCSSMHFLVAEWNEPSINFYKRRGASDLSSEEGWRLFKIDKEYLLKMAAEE
Chain of Spermidine/spermine N(1)-acetyltransferase (SAT) (Mus musculus) (Q6P8J2 whole entry, looked up): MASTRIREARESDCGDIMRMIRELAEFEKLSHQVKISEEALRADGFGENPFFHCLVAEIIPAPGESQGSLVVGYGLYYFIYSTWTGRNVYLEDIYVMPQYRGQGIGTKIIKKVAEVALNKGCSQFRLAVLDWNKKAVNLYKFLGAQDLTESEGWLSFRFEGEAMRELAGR

Consider `CC(C)NCCCCNCCCCNCCCCNC(C)C`, for which the Activity came out at 130% in [1], 90% in assay [9] and 78% in assay [12]. Besides, the Polyamine in the assay with L1210 [2] was found to be 7%; in the assay on L1210 [3] it was 67%; in the assay on L1210 [4] it was 17%; with L1210 [7], 0%; in the assay with L1210 [8] it was 83%; in the assay on L1210 [10], 0%. Also, the 50% inhibitory concentration (IC50) turned out to be 0.06 µM with L1210 [5] and 20 µM in the assay with L1210 [6]. Moreover, the Ki in the assay with L1210 [11] was found to be 8.1 µM.

On to `CCNCCCCNCCCCNCCCCNCC` [DIETHYLHOMOSPERMINE], for which the Polyamine in the assay with L1210 [13] is on record as 61%; in the assay with L1210 [15], 0%; with L1210 [16], 0%. The Activity in assay [1] came out at 140%; in the assay with L1210 [14], 2.94; in assay [9] it was 7%; in assay [12] it was 41%. For the same compound, the concentration for half-maximal inhibition (IC50) in the assay on L1210 [5] is 0.07 µM; with L1210 [6], 0.2 µM. This compound also returned a Ki with L1210 [11] of 1.4 µM.

Take `CCNCCCNCCCNCCCNCC` [BIS(ETHYL)NORSPERMINE]: the Activity in assay [1] worked out at 1500%; with L1210 [17], 2.44; in the assay on L1210 [18], 1.59; in assay [20], 10%; in assay [12] it was 42%. Besides, the Polyamine in the assay with L1210 [2] was determined as 6%; in the assay on L1210 [19], 30%; in the assay on L1210 [15] it was 30%; in the assay with L1210 [21], 31%; in the assay on L1210 [7], 0%; in the assay with L1210 [16] it was 14%. For the same compound, the IC50 was 2 µM with L1210 [5] and greater than 100 µM with L1210 [6]. Moreover, the inhibitory constant (Ki) in the assay with L1210 [11] amounted to 17 µM.

By IC50 is commonly meant the concentration that inhibits the measured activity by half. Broadly, the Ki is a dissociation constant, usually derived from enzyme kinetics or from competition with a known ligand.
